System: U937 cells
Experiment: CellTiter-Glo Luminescent cell viability assay
Type: cell-based, human
Conditions: 25 μM, U937 cells, 72 h, relative to Mitomycin C = 100%
Procedure, shortened: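 Human myeloid leukaemia U937 cells exposed to a range of test compound concentrations for 72 h, with Mitomycin C as positive control and DMSO diluent as negative control. CellTiter-Glo reagent added at an equal volume to the medium, mixed 2 min for lysis, then held 10 min at room temperature before luminescence was read. Viability was computed as RLU test ×100/RLU control. Half-maximal inhibitory concentration was fitted from the dose series.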

Compound | Percent inhibition at different concentrations of compounds (antiproliferative)
Methyl 2-(4-(1-(3-bromophenyl)cyclopropane-1-carboxamido)-3-methylphenoxy)acetate [Compound 8q] | 26%

Same assay, conditions: 50 μM, U937 cells, 72 h, relative to Mitomycin C = 100%

Compound | Percent inhibition at different concentrations of compounds (antiproliferative)
Methyl 2-(4-(1-(3-bromophenyl)cyclopropane-1-carboxamido)-3-methylphenoxy)acetate [Compound 8q] | 45%

Same assay, conditions: 100 μM, U937 cells, 72 h, relative to Mitomycin C = 100%

Compound | Percent inhibition at different concentrations of compounds (antiproliferative)
Methyl 2-(4-(1-(3-bromophenyl)cyclopropane-1-carboxamido)-3-methylphenoxy)acetate [Compound 8q] | 102%

Same assay, conditions: 200 μM, U937 cells, 72 h, relative to Mitomycin C = 100%

Compound | Percent inhibition at different concentrations of compounds (antiproliferative)
Methyl 2-(4-(1-(3-bromophenyl)cyclopropane-1-carboxamido)-3-methylphenoxy)acetate [Compound 8q] | 102%

Same assay, conditions: Homo sapiens, U-937, 72 h, read-out: Percent inhibition at different concentrations of compounds (antiproliferative)

Compound | inhibition at 25 µM | inhibition at 50 µM | inhibition at 100 µM | inhibition at 200 µM
COC(=O)COc1cccc(NC(=O)C2(c3ccccc3)CC2)c1 [Compound 8a, Methyl 2-(3-(1-phenylcyclopropane-1-carboxamido)phenoxy)acetate] | 28% | 28% | 102% | 100%
COC(=O)COc1ccc(NC(=O)C2(c3ccccc3)CC2)cc1 [Compound 8b, Methyl 2-(4-(1-phenylcyclopropane-1-carboxamido)phenoxy)acetate] | 41% | 44% | 102% | 101%
COC(=O)COc1ccc(NC(=O)C2(c3ccccc3)CC2)c(C)c1 [Compound 8c, Methyl 2-(3-methyl-4-(1-phenylcyclopropane-1-carboxamido)phenoxy)acetate] | 37% | 63% | 102% | 101%
COC(=O)COc1ccc(NC(=O)C2(c3ccccc3)CC2)cc1Br [Compound 8d, Methyl 2-(2-bromo-4-(1-phenylcyclopropane-1-carboxamido)phenoxy)acetate] | 15% | 24% | 100% | 101%
COC(=O)COc1cccc(NC(=O)C2(c3cccc(C)c3)CC2)c1 [Compound 8e, Methyl 2-(3-(1-(m-tolyl)cyclopropane-1-carboxamido)phenoxy)acetate] | 46% | 45% | 59% | 101%
COC(=O)COc1ccc(NC(=O)C2(c3cccc(C)c3)CC2)cc1 [Compound 8f, Methyl 2-(4-(1-(m-tolyl)cyclopropane-1-carboxamido)phenoxy)acetate] | 34% | 36% | 32% | 100%
COC(=O)COc1ccc(NC(=O)C2(c3cccc(C)c3)CC2)c(C)c1 [Compound 8g, Methyl 2-(3-methyl-4-(1-(m-tolyl)cyclopropane-1-carboxamido)phenoxy)acetate] | 18% | 25% | 89% | 100%
COC(=O)COc1cccc(NC(=O)C2(c3ccc(OC)cc3)CC2)c1 [Compound 8h, Methyl 2-(3-(1-(4-methoxyphenyl)cyclopropane-1-carboxamido)phenoxy)acetate] | 17% | 80% | 98% | 100%

System: not listed separately
Experiment: LDH release cytotoxicity assay
Type: cell-based
Conditions: human, U937 cells
Procedure, shortened: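 U937 cells were plated in 96-well format and given various test compound concentrations, with Triton X100 as positive cytotoxicity control, for 4 h at 37 °C. Plates were spun 5 min at 1000 RPM, and supernatant was moved to a fresh plate with LDH detection reagent for 10 min at room temperature in the dark. Optical density was then read, and half-maximal concentration was derived from the doses.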

Compound | inhibition at 4 h, 12.5 µM | inhibition at 4 h, 25 µM | inhibition at 4 h, 50 µM | inhibition at 4 h, 100 µM
COC(=O)COc1cccc(NC(=O)C2(c3ccccc3)CC2)c1 [Compound 8a, Methyl 2-(3-(1-phenylcyclopropane-1-carboxamido)phenoxy)acetate] | -1% | 2% | 2% | 1%
COC(=O)COc1ccc(NC(=O)C2(c3ccccc3)CC2)cc1 [Compound 8b, Methyl 2-(4-(1-phenylcyclopropane-1-carboxamido)phenoxy)acetate] | -2% | -3% | -2% | -2%
COC(=O)COc1ccc(NC(=O)C2(c3ccccc3)CC2)c(C)c1 [Compound 8c, Methyl 2-(3-methyl-4-(1-phenylcyclopropane-1-carboxamido)phenoxy)acetate] | 0% | -1% | 0% | -1%
COC(=O)COc1ccc(NC(=O)C2(c3ccccc3)CC2)cc1Br [Compound 8d, Methyl 2-(2-bromo-4-(1-phenylcyclopropane-1-carboxamido)phenoxy)acetate] | -1% | 0% | 3% | -3%
COC(=O)COc1cccc(NC(=O)C2(c3cccc(C)c3)CC2)c1 [Compound 8e, Methyl 2-(3-(1-(m-tolyl)cyclopropane-1-carboxamido)phenoxy)acetate] | -3% | -4% | -1% | -1%
COC(=O)COc1ccc(NC(=O)C2(c3cccc(C)c3)CC2)cc1 [Compound 8f, Methyl 2-(4-(1-(m-tolyl)cyclopropane-1-carboxamido)phenoxy)acetate] | -1% | -1% | 0% | 0%
COC(=O)COc1ccc(NC(=O)C2(c3cccc(C)c3)CC2)c(C)c1 [Compound 8g, Methyl 2-(3-methyl-4-(1-(m-tolyl)cyclopropane-1-carboxamido)phenoxy)acetate] | 0% | 0% | 1% | 0%
COC(=O)COc1cccc(NC(=O)C2(c3ccc(OC)cc3)CC2)c1 [Compound 8h, Methyl 2-(3-(1-(4-methoxyphenyl)cyclopropane-1-carboxamido)phenoxy)acetate] | 0% | 3% | 0% | -2%
